Results on 24 molecules are retold here after ChEMBL document CHEMBL2331220, “Benzimidazole clubbed with triazolo-thiadiazoles and triazolo-thiadiazines: new anticancer agents” (2013).

Common to all, as to format: functional
In experiment [1] the test system is UO-31. The experiment can be described thus: Cytotoxicity against human UO31 cells assessed as cell growth at 10 uM after 48 hrs by SRB assay relative to control. Conditions: UO-31, 48 h, read-out: Activity. The method, boiled down:
(§1)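 NCI single-dose primary screen: compound added at 1 × 10⁻⁵ M, cultures incubated 48 h. Protein stained with sulforhodamine B. Result given as percent growth of treated cells relative to untreated controls, where negative values mean cell kill.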

Experiment [2] concerns UO-31. As to the kind of experiment: Growth inhibition of human UO31 cells at 10 uM after 48 hrs by SRB assay relative to control. The note with it: UO-31, 48 h, read-out: GI. The method, boiled down: as §1
Experiment [3] deals with IGROV-1. As to the kind of experiment: Growth inhibition of human IGROV1 cells at 10 uM after 48 hrs by SRB assay relative to control. Conditions: IGROV-1, 48 h, read-out: GI. The essentials: as §1
(In SRB staining, fixed cells bind dye roughly in proportion to their protein.)

Experiment [4] deals with HOP-62. The experiment can be described thus: Cytotoxicity against human HOP62 cells assessed as cell growth at 10 uM after 48 hrs by SRB assay relative to control. Conditions: HOP-62, 48 h, read-out: Activity. The method, boiled down: (§2)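 Single-dose NCI screen. Compound was added at 1 × 10^-5 M and cultures were incubated 48 h. End point was sulforhodamine B protein staining, reported as percent growth of treated cells versus untreated control cells.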

Experiment [5] concerns HOP-62. As to the kind of experiment: Growth inhibition of human HOP62 cells at 10 uM after 48 hrs by SRB assay relative to control. The note with it: HOP-62, 48 h, read-out: GI. The essentials: as §1
The test system of experiment [6] is MCF7. The experiment can be described thus: Cytotoxicity against human MCF7 cells assessed as cell growth at 10 uM after 48 hrs by SRB assay relative to control. The note with it: MCF7, 48 h, read-out: Activity. The method, boiled down:
as §2

For experiment [7], the system named is MCF7. As to the kind of experiment: Growth inhibition of human MCF7 cells at 10 uM after 48 hrs by SRB assay relative to control. Conditions: MCF7, 48 h, read-out: GI. The essentials:
as §1

Experiment [8] has as its system HOP-92. As to the kind of experiment: Cytotoxicity against human HOP92 cells assessed as cell growth at 10 uM after 48 hrs by SRB assay relative to control. Conditions: HOP-92, 48 h, read-out: Activity. The method, boiled down: as §2
In experiment [9] the test system is T47D. The experiment can be described thus: Cytotoxicity against human T47D cells assessed as cell growth at 10 uM after 48 hrs by SRB assay relative to control. Conditions: read-out: Activity. The essentials: as §1
The subject of experiment [10] is NCI-H522. As to the kind of experiment: Growth inhibition of human NCI-H522 cells at 10 uM after 48 hrs by SRB assay relative to control. The note with it: NCI-H522, 48 h, read-out: GI. The essentials: as §1
The subject of experiment [11] is NCI-H522. The experiment can be described thus: Cytotoxicity against human NCI-H522 cells assessed as cell growth at 10 uM after 48 hrs by SRB assay relative to control. Conditions: NCI-H522, 48 h, read-out: Activity. The method, boiled down:
as §2

Experiment [12] deals with NCI-H322M. As to the kind of experiment: Cytotoxicity against human NCI-H322M cells assessed as cell growth at 10 uM after 48 hrs by SRB assay relative to control. Conditions: read-out: Activity. The method, boiled down: as §2

With `C=Cc1nn2c(CCC(=O)c3nc4ccccc4[nH]3)nnc2s1`, the growth at 10 µM in experiment [1] was found to be 76.2%.

On to `O=C(CCc1nnc2sc(-c3ccc(O)cc3)nn12)c1nc2ccccc2[nH]1`, for which the inhibition of growth at 10 µM in experiment [2] is no more than 32%. Moreover, in experiment [1], the growth at 10 µM amounted to 67.7%. `CCOC1=Nn2c(CCC(=O)c3nc4ccccc4[nH]3)nnc2SC1`: the growth at 10 µM in experiment [1] is 80.3%. Still for that read-out and setting: as for `NCCCc1nn2c(CCC(=O)c3nc4ccccc4[nH]3)nnc2s1`, the figure is 73.8%. As for `O=C(CCc1nnc2sc(-c3ccccc3O)nn12)c1nc2ccccc2[nH]1`, the growth at 10 µM in experiment [1] was determined as 51.3%. In experiment [3], the inhibition of growth at 10 µM is no more than 32%. For the molecule `C/C=C\c1nn2c(CCC(=O)c3nc4ccccc4[nH]3)nnc2s1`, in experiment [1], the growth at 10 µM is 54.9%. Further, in experiment [3], the inhibition of growth at 10 µM is no more than 32%. Regarding `O=C(CCc1nnc2sc(S)nn12)c1nc2ccccc2[nH]1`, the growth at 10 µM in [1] came to 76.6%.

For the molecule `O=C(CCc1nnc2sc(Cc3ccccc3Cl)nn12)c1nc2ccccc2[nH]1`, the inhibition of growth at 10 µM in [2] was no more than 32%. The growth at 10 µM in experiment [1] is 63%. With `O=C(CCc1nnc2sc(CS)nn12)c1nc2ccccc2[nH]1`, the growth at 10 µM in [1] is 79.4%.

`CCOc1nn2c(CCC(=O)c3nc4ccccc4[nH]3)nnc2s1`: the growth at 10 µM in experiment [4] amounted to 28.7%. Also, in experiment [5], the inhibition of growth at 10 µM is no more than 32%. As to `O=C(CCc1nnc2sc(Nc3ccc(Cl)cc3)nn12)c1nc2ccccc2[nH]1`, the inhibition of growth at 10 µM in experiment [2] was no more than 32%. For the same molecule, in experiment [1], the growth at 10 µM was found to be 64.2%. On to `Nc1ccccc1-c1nn2c(CCC(=O)c3nc4ccccc4[nH]3)nnc2s1`, for which, in experiment [6], the growth at 10 µM turned out to be 62%. In addition, in experiment [7], the inhibition of growth at 10 µM was no more than 32%. For `NC1=Nn2c(CCC(=O)c3nc4ccccc4[nH]3)nnc2SC1`, in experiment [1], the growth at 10 µM came out at 80.4%. Consider `O=C(CCc1nnc2n1N=C(O)CS2)c1nc2ccccc2[nH]1`, for which the growth at 10 µM in experiment [1] is 79.8%. With `O=C(CCc1nnc2sc(COc3ccccc3)nn12)c1nc2ccccc2[nH]1`, the inhibition of growth at 10 µM in experiment [2] was no more than 32%. Besides, the growth at 10 µM in experiment [1] amounted to 64.3%. For `O=C(CCc1nnc2sc(CCl)nn12)c1nc2ccccc2[nH]1`, the growth at 10 µM in [1] is 83.9%. For `O=C(CCc1nnc(S)o1)c1nc2ccccc2[nH]1`, in experiment [8], the growth at 10 µM was 69.4%. With `Cc1nn2c(CCC(=O)c3nc4ccccc4[nH]3)nnc2s1`, the growth at 10 µM in [9] is 84.2%.

In the case of `O=C(CCc1nnc2sc(CCCl)nn12)c1nc2ccccc2[nH]1`, the growth at 10 µM in experiment [1] worked out at 80.1%. `O=C(CCc1nnc2sc(C(c3ccccc3)c3ccccc3)nn12)c1nc2ccccc2[nH]1`: the inhibition of growth at 10 µM in [10] is no more than 32%. For the same molecule, the growth at 10 µM in experiment [11] was 30.2%. On to `O=C(CCc1nnc2sc(-c3ccccc3S)nn12)c1nc2ccccc2[nH]1`, for which, in [12], the growth at 10 µM was determined as 73.9%. As for `N#CCc1nn2c(CCC(=O)c3nc4ccccc4[nH]3)nnc2s1`, the growth at 10 µM in experiment [1] amounted to 75.5%. With `COc1ccc(-c2nn3c(CCC(=O)c4nc5ccccc5[nH]4)nnc3s2)cc1`, the growth at 10 µM in experiment [1] came out at 69.6%.

Turning to `O=C(CCc1nnc2n1N=C(Cl)CS2)c1nc2ccccc2[nH]1`, in [1], the growth at 10 µM turned out to be 78.9%.
